Laboratory results from ChEMBL document CHEMBL3797075 (Bioorg Med Chem, 2016).
Activity calls are given as the source filed them. The calls are words filed in the database; no cut-off is given here.

How the values were obtained:
[1] = target: T1, Steryl-sulfatase (Homo sapiens) (UniProt P08842); assay: Inhibition of steroid sulfatase (unknown origin) at 10 uM
T1 sequence (whole entry): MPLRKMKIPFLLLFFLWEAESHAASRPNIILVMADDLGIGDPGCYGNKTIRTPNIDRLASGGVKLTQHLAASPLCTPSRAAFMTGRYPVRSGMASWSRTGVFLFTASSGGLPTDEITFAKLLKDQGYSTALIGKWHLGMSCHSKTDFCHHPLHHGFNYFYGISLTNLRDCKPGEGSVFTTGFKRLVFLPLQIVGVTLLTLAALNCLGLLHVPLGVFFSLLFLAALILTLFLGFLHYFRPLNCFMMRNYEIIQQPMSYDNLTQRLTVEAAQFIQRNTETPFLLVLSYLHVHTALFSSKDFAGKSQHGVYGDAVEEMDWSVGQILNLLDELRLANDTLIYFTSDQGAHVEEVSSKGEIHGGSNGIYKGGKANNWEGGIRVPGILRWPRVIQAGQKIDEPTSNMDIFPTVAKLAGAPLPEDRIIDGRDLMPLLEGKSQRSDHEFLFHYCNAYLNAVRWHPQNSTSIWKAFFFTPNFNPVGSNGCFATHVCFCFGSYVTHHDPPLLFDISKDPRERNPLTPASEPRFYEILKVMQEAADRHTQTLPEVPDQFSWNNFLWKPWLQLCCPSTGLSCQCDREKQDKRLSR
Procedure, shortened: (§1)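 STS source was lysate of human JEG-3 choriocarcinoma cells at 125 µg protein/mL. Substrate was [³H]E₁S adjusted to 20 µM with unlabelled E₁S. Inhibitor was added at a single 10 µM or at 0.5–20 µM, incubated for 1 h. Product was extracted into toluene, with [4-¹⁴C]E₁ correcting for losses. Values are % inhibition, triplicate mean.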

[2] = target: T1, Steryl-sulfatase (Homo sapiens); assay: Inhibition of steroid sulfatase (unknown origin) at 20 uM; procedure, shortened: as §1
[3] = target: T1, Steryl-sulfatase (Homo sapiens); assay: Inhibition of steroid sulfatase (unknown origin); procedure, shortened: as §1
[4] = target: T2, Steryl-sulfatase (Homo sapiens, UniProt P08842); assay: (§2) Inhibition of steroid sulfatase in human JEG-3 cells assessed as […]Estrone formation using [3H]E1S as substrate; assay type: cell-based
T2 sequence (P08842 whole entry): T1 sequence (whole entry)
Procedure, shortened: (§3)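 Intact JEG-3 monolayers were incubated for 20 h at 37 °C in serum-free EMEM with [³H]E₁S (5 pmol, 60 Ci/mmol), with or without inhibitor. Estrone was separated from E₁S by toluene partition, with [¹⁴C]estrone correcting for recovery. Counts were read by scintillation, and hydrolysed E₁S mass was derived from ³H counts and substrate specific activity. Values are triplicate means.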

[5] = target: T1, Steryl-sulfatase (Homo sapiens); assay: as §2; assay type: cell-based; procedure, shortened: as §3
[6] = target: T1, Steryl-sulfatase (Homo sapiens); assay: Inhibition of steroid sulfatase in human JEG-3 cells assessed as […]Estrone formation using [3H]E1S as substrate at 10 uM; assay type: cell-based; procedure, shortened: as §3
[7] = target: T1, Steryl-sulfatase (Homo sapiens); assay: Inhibition of steroid sulfatase in human JEG-3 cells assessed as […]Estrone formation using [3H]E1S as substrate at 20 uM; assay type: cell-based; procedure, shortened: as §3

| inhibition [1] | Compound | other results |
| --- | --- | --- |
| Active | CNS(=O)(=O)Oc1ccc(NC(=O)C2CCCC2)cc1 | – |
| Active | CNS(=O)(=O)Oc1ccc(NC(=O)C2CCCCC2)cc1 | – |
| Active | Cc1ccc(S(=O)(=O)Oc2ccc(NC(=O)C3CCCC3)cc2)cc1 | – |
| Active | Cc1ccc(S(=O)(=O)Oc2ccc(NC(=O)C3CCCCC3)cc2)cc1 | – |
| 55.7% | NS(=O)(=O)Oc1ccc(NC(=O)C2CCCCC2)cc1 | inhibition [2]: 72%; inhibition [3]: Dose-dependent effect; IC50 [4]: 421 nM; inhibition [5]: Dose-dependent effect; inhibition [6]: 86.1%; inhibition [7]: 93.9% |
| Active | CN(C)S(=O)(=O)Oc1ccc(NC(=O)C2CCCCC2)cc1 | – |
| Active | CCS(=O)(=O)Oc1ccc(NC(=O)C2CCCCC2)cc1 | – |
